Drawing on ChEMBL document CHEMBL1145810, “Synthesis and complement inhibitory activity of B/C/D-ring analogues of the fungal metabolite 6,7-diformyl-3',4',4a',5',6',7',8',8a'-octahydro-4,6',7'-trihydroxy- 2',5',5',8a'-tetramethylspiro[1'(2'H)-naphthalene-2(3H)-benzofuran]” (J Med Chem, 2003), this text covers IC50 for 14 molecules.

For orientation: pIC50 means −log10 of the IC50, conventionally taken in molar units. Higher therefore signals a low IC50.

pIC50: −log10 of the molar value.

Experiment [1] is described as follows: Inhibitory activity against proteolytic release of C5a in activated human serum was determined. Type of experiment: functional. A digest of the protocol: (§1)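 Human serum (73% of final volume) equilibrated with a range of compound concentrations dissolved in 0.10 M HEPES, 0.15 M NaCl, pH 7.4. Serum then activated with heat-aggregated IgG, and C5a[desArg] and C3a[desArg] quantified. Fractional inhibition taken relative to the no-compound sample and to the background level without aggregated IgG. n = 3 (one compound n = 2).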

Experiment [2] is filed under the species Homo sapiens. Kind of experiment: Ability to inhibit complement-mediated erythrocyte lysis (hemolysis) in human serum. The format is functional, organism-based. A digest of the protocol:
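Antibody-sensitized sheep erythrocytes incubated with compound and diluted human serum, 60 min at 37 °C. Cells pelleted by centrifugation; released hemoglobin read at 410 nm in supernatant. Each sample paired with a serum-free control for complement-independent lysis, which was subtracted. Fractional inhibition taken relative to the no-compound sample.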

The species entered for experiment [3] is Oryctolagus cuniculus. Kind of experiment: Ability to inhibit lysis of rabbit erythrocytes by the alternative complement pathway was determined. Type of experiment: functional, organism-based. A digest of the protocol: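 Alternative-pathway hemolysis of rabbit erythrocytes. Cells incubated with compound and human serum for 60 min at 37 °C. Supernatant hemoglobin read at 410 nm after centrifugation. Serum-free background was subtracted and inhibition taken relative to the no-compound sample.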

The nature of experiment [4]: Inhibitory activity against proteolytic release of C3a in activated human serum was determined. The format is functional. The essentials:
as §1

For the molecule `COc1cc(C(=O)O)c(C=O)c2c1CC1(CCCCC1)O2`, the negative logarithm of the IC50 (pIC50) in experiment [1] was 3.30; in experiment [2], 3.80; in experiment [3], 3.14.
Consider `O=C(O)c1cc(O)c2c(c1)OC1(CCCCC1)C2`, for which the results for the pIC50 in experiment [2] and in experiment [3] were 2.82 and 2.42, respectively.
With `O=C(O)c1ccccc1O` [SALICYLIC ACID], the negative logarithm of the IC50 (pIC50) in experiment [1] is 1.68.
As for `COc1cc(C(=O)O)cc2c1CC1(CCCCC1)O2`, the pIC50 in experiment [2] was 3.28; in experiment [3] it was 2.66.
As to `COc1cc(C(=O)O)c(C(=O)O)c2c1CC1(CCCCC1)O2`, the pIC50 is 3.10 in experiment [2] and 2.92 in experiment [3].
As to `O=C(O)c1ccc(O)cc1O` [2,4-DIHYDROXYBENZOIC ACID], the negative logarithm of the IC50 (pIC50) in experiment [1] was 1.66.
With `C[C@@H]1CCC2C(C)(C)[C@H](O)[C@H](O)C[C@]2(C)C12Cc1c(O)cc(C(=O)O)c(C=O)c1O2` (stereo partly drawn), the pIC50 in experiment [1] is 2.52; in experiment [2], 3.24; in experiment [3], 3.48.
Turning to `COc1cc(C=O)c(C(=O)O)c2c1CC1(CCCCC1)O2`, the pIC50 is 2.77 in experiment [2] and 2.72 in experiment [3].
For the molecule `COc1ccc(C(=O)O)c2c1CC1(CCCCC1)O2`, the negative logarithm of the IC50 (pIC50) is 2.30 in experiment [1], 2.89 in experiment [2], 2.66 in experiment [3] and 1.66 in experiment [4].
In turn, `COc1ccc(C(=O)O)c(O)c1CC1=CCCCC1` had a negative-log IC50 (pIC50) in experiment [2] of 2.68.
Take `COc1ccc(C=O)c2c1CC1(CCCCC1)O2`: the pIC50 in experiment [1] was 2.10; in experiment [4] it was 1.89.
In the case of `COc1cc(C(=O)O)cc(O)c1CC1=CCCCC1`, the pIC50 was 3.09 in experiment [2] and 2.46 in experiment [3].
Turning to `O=C(O)c1ccc(O)c2c1OC1(CCCCC1)C2`, the negative-log IC50 (pIC50) in experiment [2] is 2.52.
Turning to `COc1cc2c(c3c1CC1(CCCCC1)O3)C(=O)OC2`, the pIC50 in experiment [1] was 2.89; in experiment [4], 3.15.
